Measured values as given in ChEMBL document CHEMBL1147050, “Small-molecule agonists for the glucagon-like peptide 1 receptor” (Proc Natl Acad Sci U S A, 2007).
Active and inactive are the calls of the source. No cut-off for these calls is given here.

Experiments:
[1] = molecular target: T1, Glucagon-like peptide 2 receptor (Homo sapiens) (UniProt O95838); experiment: Agonist activity at human GLP2 receptor expressed in BHK cells assessed as cAMP accumulation; type: functional, cell-based
T1 sequence (whole entry): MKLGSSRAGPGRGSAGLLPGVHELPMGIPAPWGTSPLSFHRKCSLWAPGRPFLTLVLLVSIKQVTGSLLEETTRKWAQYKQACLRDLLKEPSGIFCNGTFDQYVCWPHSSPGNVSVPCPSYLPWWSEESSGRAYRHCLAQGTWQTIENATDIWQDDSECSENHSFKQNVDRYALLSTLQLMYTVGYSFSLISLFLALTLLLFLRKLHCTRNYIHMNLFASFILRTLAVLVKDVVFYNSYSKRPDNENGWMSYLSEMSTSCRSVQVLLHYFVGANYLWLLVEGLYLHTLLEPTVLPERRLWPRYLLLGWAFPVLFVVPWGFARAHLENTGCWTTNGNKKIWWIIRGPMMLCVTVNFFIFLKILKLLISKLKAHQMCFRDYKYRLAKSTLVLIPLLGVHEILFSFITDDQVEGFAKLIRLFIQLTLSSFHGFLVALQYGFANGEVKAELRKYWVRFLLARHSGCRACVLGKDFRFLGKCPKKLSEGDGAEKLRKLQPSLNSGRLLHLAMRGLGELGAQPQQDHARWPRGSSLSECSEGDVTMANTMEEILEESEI

[2] = molecular target: T2, Glucagon-like peptide 1 receptor (Homo sapiens, UniProt P43220); experiment: Agonist activity at human GLP1 receptor expressed in BHK cells assessed as cAMP accumulation; type: functional, cell-based
[3] = molecular target: Glucagon receptor (Homo sapiens) (UniProt P47871); experiment: Agonist activity at human glucagon receptor expressed in BHK cells assessed as cAMP accumulation; type: functional, cell-based
[4] = molecular target: T3, Gastric inhibitory polypeptide receptor (Homo sapiens) (UniProt P48546); experiment: Agonist activity at human GIP receptor expressed in BHK cells assessed as cAMP accumulation; type: functional, cell-based
T3 sequence (whole entry): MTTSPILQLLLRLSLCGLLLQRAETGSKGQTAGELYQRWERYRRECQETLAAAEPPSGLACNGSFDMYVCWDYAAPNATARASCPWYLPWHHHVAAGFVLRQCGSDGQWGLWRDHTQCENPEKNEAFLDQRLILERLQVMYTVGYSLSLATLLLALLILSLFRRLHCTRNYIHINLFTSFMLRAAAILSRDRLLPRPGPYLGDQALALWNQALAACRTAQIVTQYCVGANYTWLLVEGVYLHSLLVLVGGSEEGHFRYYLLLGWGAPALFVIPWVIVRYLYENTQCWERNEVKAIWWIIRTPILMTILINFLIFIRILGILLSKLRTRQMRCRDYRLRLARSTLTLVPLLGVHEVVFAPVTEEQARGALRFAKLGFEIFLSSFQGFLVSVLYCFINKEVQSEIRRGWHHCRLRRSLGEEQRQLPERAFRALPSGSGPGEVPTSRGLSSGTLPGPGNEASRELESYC

[5] = molecular target: T2, Glucagon-like peptide 1 receptor; experiment: Increase in [125I]GLP1 binding to human GLP1 receptor expressed in BHK cells; type: cell-based
In short: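 BHK-cell plasma membranes expressing human GLP-1 receptor with 125I-GLP-1(7–36)amide tracer (50,000 cpm/well) in 25 mM Hepes, 0.1% BSA, pH 7.4; final DMSO 4.4%. Incubated 1 h at 37°C, then vacuum filtration and one wash. Nonspecific binding defined with 1 μM GLP-1; triplicates; curves fitted as one-site competition.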

Pancreas = experiment: Induction of 10 mM glucose-induced insulin release in Sprague-Dawley rat pancreas at 10 uM; type: functional, tissue-based
In short: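 Pancreas from male SD rats perfused at 37°C with oxygenated Krebs Ringer containing 0.25% BSA, 4% Dextran T-70 and 2 mM calcium, total flow 1.9 ml/min. Compound (final DMSO 0.25%) given at t = 20–40 min with 10 mM glucose; insulin release followed; two to three experiments, mean ± SD.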

Mus musculus [6] = species on record: Mus musculus; experiment: Induction of 10 mM glucose-induced insulin release in CD1 GLP1 receptor knockout mouse pancreatic islets at 1000 nM; type: functional
In short: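 Islets came from CD1 GLP-1 receptor knockout mice, isolated by collagenase and cultured overnight, then perifused at 37 °C, 0.30 ml/min, 30 islets per column. After 30 min at 3 mM glucose, glucose was 3 mM from 0–30 min, then 10 mM. Agents were present 10–60 min, with DMSO ≤0.1% and a 10 μM imidazoline control. Three groups of 30 islets, mean ± SEM.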

Mus musculus [7] = species on record: Mus musculus; experiment: Induction of 3 mM glucose-induced insulin release in CD1 wild type mouse pancreatic islets at 1000 nM; type: functional
In short: (§1)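 Adult CD1 wild-type mouse islets were isolated by collagenase digestion, cultured overnight in RPMI 1640 with 10% newborn calf serum, and perifused the next day. Columns held 30 islets, run at 37 °C and 0.30 ml/min in pH 7.4 Hepes buffer with albumin. After 30 min basal perifusion at 3 mM glucose, glucose was 3 mM from 0–60 min, then 10 mM. Agent was present 10–70 min (final DMSO ≤0.1%). Three groups of 30 islets, mean ± SEM.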

Mus musculus [8] = species on record: Mus musculus; experiment: Induction of 10 mM glucose-induced insulin release in CD1 GLP1 receptor knockout mouse pancreatic islets at 100 nM; type: functional
Mus musculus [9] = species on record: Mus musculus; experiment: Induction of 10 mM glucose-induced insulin release in CD1 wild type mouse pancreatic islets at 100 nM; type: functional; in short: as §1
Mus musculus [10] = species on record: Mus musculus; experiment: Induction of 10 mM glucose-induced insulin release in CD1 wild type mouse pancreatic islets at 1000 nM; type: functional
In short: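 Islets from adult CD1 mice isolated by collagenase and cultured overnight in RPMI 1640 with 10% newborn calf serum. Groups of 30 islets perifused at 37°C, 0.30 ml/min, in Hepes-bicarbonate buffer with albumin. Glucose 3 mM from 0–60 min, then 10 mM; compound added at 10 min and removed at 70 min. Final DMSO ≤0.1%. Three groups per condition.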

Mus musculus [11] = species on record: Mus musculus; experiment: Induction of 3 mM glucose-induced insulin release in CD1 wild type mouse pancreatic islets at 100 nM; type: functional; in short: as §1

T2 sequence (P43220 whole entry): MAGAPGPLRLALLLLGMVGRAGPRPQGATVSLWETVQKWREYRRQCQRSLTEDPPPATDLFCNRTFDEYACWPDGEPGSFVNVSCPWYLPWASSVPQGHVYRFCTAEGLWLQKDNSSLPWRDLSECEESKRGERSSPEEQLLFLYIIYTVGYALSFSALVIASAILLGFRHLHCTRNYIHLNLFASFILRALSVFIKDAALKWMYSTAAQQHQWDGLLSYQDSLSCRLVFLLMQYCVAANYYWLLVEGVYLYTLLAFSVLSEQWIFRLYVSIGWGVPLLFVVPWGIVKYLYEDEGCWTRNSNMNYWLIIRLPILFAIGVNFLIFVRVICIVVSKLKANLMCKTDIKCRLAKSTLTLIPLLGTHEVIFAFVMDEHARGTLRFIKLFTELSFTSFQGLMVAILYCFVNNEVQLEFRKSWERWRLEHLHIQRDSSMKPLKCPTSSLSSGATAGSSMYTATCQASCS
Chain of Glucagon receptor (Homo sapiens) (P47871 whole entry): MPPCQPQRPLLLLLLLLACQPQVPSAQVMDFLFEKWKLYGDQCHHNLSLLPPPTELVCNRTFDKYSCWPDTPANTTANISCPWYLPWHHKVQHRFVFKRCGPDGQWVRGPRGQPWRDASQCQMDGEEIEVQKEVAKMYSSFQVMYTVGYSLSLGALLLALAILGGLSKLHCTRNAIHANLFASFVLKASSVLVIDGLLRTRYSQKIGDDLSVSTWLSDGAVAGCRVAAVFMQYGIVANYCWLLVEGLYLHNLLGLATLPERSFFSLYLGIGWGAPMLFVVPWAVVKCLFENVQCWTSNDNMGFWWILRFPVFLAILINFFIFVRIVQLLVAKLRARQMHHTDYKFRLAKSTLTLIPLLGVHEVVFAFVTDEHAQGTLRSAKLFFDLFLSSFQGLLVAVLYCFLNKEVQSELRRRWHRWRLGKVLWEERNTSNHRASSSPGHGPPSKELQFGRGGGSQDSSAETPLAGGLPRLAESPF

Compound | Activity [1] | EC50 [2] [µM] | Activity [3] | Activity [4] | Activity [5] | Activity (Pancreas) | Activity (Mus musculus [6]) | Activity (Mus musculus [7]) | Activity (Mus musculus [8]) | Activity (Mus musculus [9]) | Activity (Mus musculus [10]) | Activity (Mus musculus [11])
Cc1cnc(Sc2nc3cc(Cl)c(Cl)cc3nc2C(F)(F)F)s1 | inactive | 1.4 | inactive | inactive | Dose-dependent effect |  |  |  |  |  |  | 
CC(C)(C)Nc1nc2cc(Cl)c(Cl)cc2nc1S(C)(=O)=O |  | 0.101 |  |  | Active | Active | inactive | inactive | inactive | inactive | Active | inactive
CC[C@H](C)[C@H](NC(=O)[C@H](Cc1ccccc1)NC(=O)[C@H](CCC(=O)O)NC(=O)[C@H](CCCCN)NC(=O)[C@H](C)NC(=O)[C@H](C)NC(=O)[C@H](CCC(N)=O)NC(=O)CNC(=O)[C@H](CCC(=O)O)NC(=O)[C@H](CC(C)C)NC(=O)[C@H](Cc1ccc(O)cc1)NC(=O)[C@H](CO)NC(=O)[C@H](CO)NC(=O)[C@@H](NC(=O)[C@H](CC(=O)O)NC(=O)[C@H](CO)NC(=O)[C@@H](NC(=O)[C@H](Cc1ccccc1)NC(=O)[C@@H](NC(=O)CNC(=O)[C@H](CCC(=O)O)NC(=O)[C@H](C)NC(=O)[C@@H](N)Cc1c[nH]cn1)[C@@H](C)O)[C@@H](C)O)C(C)C)C(=O)N[C@@H](C)C(=O)N[C@@H](Cc1c[nH]c2ccccc12)C(=O)N[C@@H](CC(C)C)C(=O)N[C@H](C(=O)N[C@@H](CCCCN)C(=O)NCC(=O)N[C@@H](CCCN=C(N)N)C(=O)NCC(=O)O)C(C)C |  |  |  |  |  |  | inactive | inactive | inactive | Active |  | inactive
